The source of these data is ChEMBL document CHEMBL2396655, “Design, synthesis, and biological evaluation of (E)-N-aryl-2-arylethenesulfonamide analogues as potent and orally bioavailable microtubule-targeted anticancer agents” (J Med Chem, 2013).

≈ marks a conversion by molar mass, not a printed value. Calls of active or inactive are those of the source. No cut-off for these calls is given here.

The nature of data set [1]: Cytotoxicity against human Caco2 cells after 1 hr by Alamar Blue assay. Format: cell-based. To be noted: Caco-2 cells, read-out: LD50. On the technique in general: The colour change of resazurin is a common sign of viable cells or microbes.
The test system of a further data set is DU-145. Description: Cytotoxicity against human DU145 cells after 96 hrs by trypan blue exclusion assay. In kind it is functional, cell-based. To be noted: for IC50: DU-145, 96 h. The gist of the method:
(§1)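 Cells were grown in DMEM or RPMI with 10% FBS and plated at 2.5×10⁴ cells/well in 12-well dishes. Compounds were added 24 h later at various concentrations. After 96 h, viable cells were counted by trypan blue exclusion from duplicate wells. Results are the mean of two independent experiments.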

Data set [2] is described as follows: Solubility of the compound in water. In kind it is physicochemical.
A further data set has as its system K562. Description: Cytotoxicity against human K562 cells after 96 hrs by trypan blue exclusion assay. In kind it is functional, cell-based. The note with it: for IC50: K562, 96 h. Put shortly:
as §1

For another data set, the species on record is Bos taurus. Description: Inhibition of bovine brain tubulin assessed as destabilization of microtubule polymerization at 10 uM over 40 mins by spectrophotometric analysis. Put shortly: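 Purified bovine brain tubulin was incubated at 37 °C with 10 μM compound, DMSO or reference agents. Polymerization was followed as rising absorbance at 340 nm over 40 min. Data are representative of three independent experiments.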

For data set [3], the system named is CCRF-CEM. The data set can be described thus: Resistance factor, ratio of GI50 for multidrug-resistant human CEM/C2 cells to GI50 for human CEM cells. In kind it is functional.
Data set [4] has as its system CCRF-CEM. Description: Growth inhibition of human CEM cells. Format: functional.
The test system of the next data set is CEM/C2. The data set can be described thus: Growth inhibition of multidrug-resistant human CEM/C2 cells. Format: functional.

Consider `O=c1cc[nH]c(=S)[nH]1` [THIOURACIL], for which, in data set [1], the CC50 at 1 h is > 1000 µM.
By IC50 is commonly meant the concentration that gives 50% inhibition. Read a low IC50 as greater potency in that assay. The solubility is the dissolved amount per volume that the medium holds. High values mean a readily soluble substance, low ones a poorly soluble substance. For `COc1cc(OC)c(/C=C/S(=O)(=O)Nc2ccc(OC)c(NC(C(=O)O)c3ccc(Br)cc3)c2)c(OC)c1` (stereo not drawn), in the data set on DU-145, the Activity result was “Dose-dependent effect” and the IC50 worked out at 0.25 µM. Moreover, in data set [2], the concentration in solution (solubility) was 10000 µg/mL (≈ 16.5 mM). Further, in the data set on K562, the Activity result is “Dose-dependent effect” and the half-inhibitory concentration (IC50) was found to be 0.075 µM.
With `COc1cc(OC)c(/C=C/S(=O)(=O)Nc2ccc(OC)c(NC(C(=O)O)c3ccc(Cl)cc3)c2)c(OC)c1` (stereo not drawn), in the data set on DU-145, the Activity result is “Dose-dependent effect” and the midpoint of inhibition, the IC50, lay at 0.075 µM. This compound came in with a solubility in data set [2] of 10000 µg/mL (≈ 17.8 mM). In addition, in the data set on K562, the Activity result is “Dose-dependent effect” and inhibition was half-maximal at 0.015 µM (IC50).
For the compound `COC(=O)Nc1nc2cc(C(=O)c3cccs3)ccc2[nH]1`, in the data set listed under Bos taurus, the inhibition entry was “Active”.
On to `COc1cc(OC)c(/C=C/S(=O)(=O)Nc2ccc(OC)c(NCC(=O)O)c2)c(OC)c1`, for which, in the data set on DU-145, the Activity result is “Dose-dependent effect” and the IC50 came to 0.4 µM. The inhibition entry in the data set listed under Bos taurus was “Active”. The compound further gave a solubility in data set [2] of 10000 µg/mL (≈ 22.1 mM). In the data set with K562, the Activity result was “Dose-dependent effect” and it took 0.02 µM to reach half-maximal inhibition (IC50).
On to `COC(=O)C(C)Nc1cc(NS(=O)(=O)/C=C/c2c(OC)cc(OC)cc2OC)ccc1OC` (stereo not drawn), for which, in the data set with DU-145, the Activity entry is “Dose-dependent effect” and the IC50 was determined as 0.1 µM. Also, in the data set with K562, the Activity result was “Dose-dependent effect” and the IC50 was 0.3 µM.
For `COc1ccc(/C=C/S(=O)(=O)Nc2ccc(OC)cc2)cc1`, in the data set with DU-145, the Activity entry was “Dose-dependent effect” and the IC50 was 5 µM. In the data set on K562, the Activity entry is “Dose-dependent effect” and the IC50 worked out at 5 µM.
For `O=S(=O)(/C=C/c1ccc(Br)cc1)Nc1ccc(F)cc1`, in the data set with DU-145, the Activity entry is “Dose-dependent effect” and half-maximal inhibition (IC50) was put at 10 µM. Moreover, in the data set with K562, the Activity entry was “Dose-dependent effect” and the IC50 came to 10 µM.
As usually defined, the GI50 is the concentration giving 50% growth inhibition. Turning to `CC[C@@]1(O)C(=O)OCc2c1cc1n(c2=O)Cc2cc3ccccc3nc2-1` [CAMPTOTHECIN], the RatioGI50 with CCRF-CEM [3] is reported as 500. Also, the GI50 in the data set with CCRF-CEM [4] turned out to be 0.002 µM; in the data set with CEM/C2 it was 1 µM.
